Test results published in ChEMBL document CHEMBL1221284, “Development of 2-pyrrolidinyl-N-methyl pyrimidones as potent and orally bioavailable HIV integrase inhibitors” (Bioorg Med Chem Lett, 2010).
pIC50: −log10 of the molar value.

Assays:
[1] = organism: Homo sapiens; assay: Plasma protein binding in human; settings: read-out: PPB (converted)
[2] = system: Human immunodeficiency virus 1; assay: Antiviral activity against HIV1 harboring integrase N155S mutant relative to wild type; format: functional
[3] = system: Human immunodeficiency virus 1; assay: Antiviral activity against HIV1 harboring integrase V151I mutant relative to wild type; format: functional
[4] = system: Human immunodeficiency virus 1; assay: Antiviral activity against HIV1 3B infected in human MT4 cells assessed as inhibition of viral infections in presence of 10% fetal bovine serum; format: functional; settings: Human immunodeficiency virus 1, 3B, read-out: CIC95
Method in brief: (§1)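 Spread assay measuring inhibition of HIV-1 IIIb infection spread in MT-4 T-lymphoid cell culture. The medium held 10% fetal bovine serum for line 3 and 50% normal human serum for line 4. The readout is the 95% inhibitory concentration (CIC95).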

[5] = system: Human immunodeficiency virus 1; assay: Antiviral activity against HIV1 harboring integrase T125K mutant relative to wild type; format: functional
[6] = Plasma clearance in rat at 3 mg/kg, po and 3 mg/kg, iv; format: ADME, organism-based
Method in brief: (§2)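 The iv dose was given in DMSO/PEG400/H2O (20–40–40%) and the oral dose in 1% methylcellulose. Terminal-phase plasma half-life was taken from the iv administration and AUC from the oral administration.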

[7] = system: Human immunodeficiency virus 1; assay: Antiviral activity against HIV1 3B infected in human MT4 cells assessed as inhibition of viral infections in presence of 50 % normal human serum; format: functional; settings: Human immunodeficiency virus 1, 3B, read-out: CIC95
Method in brief: as §1

[8] = system: Human immunodeficiency virus 1; assay: Antiviral activity against HIV1 harboring integrase T66I and S153Y double mutant relative to wild type; format: functional
[9] = system: Human immunodeficiency virus 1; assay: Antiviral activity against HIV1 harboring integrase T66/L74M and V151L double mutant relative to wild type; format: functional
[10] = AUC in dog at 1 mg/kg, iv and 2 mg/kg, po; settings: plasma
[11] = Terminal phase half life in dog at 1 mg/kg, iv and 2 mg/kg, po; settings: in vivo, read-out: beta t1/2 (converted)
[12] = Terminal phase half life in rat at 3 mg/kg, po and 3 mg/kg, iv; format: ADME, organism-based; settings: in vivo, read-out: beta t1/2 (converted)
Method in brief: as §2

[13] = system: Human immunodeficiency virus 1; assay: Antiviral activity against HIV1 harboring integrase T66I mutant relative to wild type; format: functional
[14] = system: Human immunodeficiency virus 1; assay: Antiviral activity against HIV1 harboring integrase T66I and M154I double mutant relative to wild type; format: functional
[15] = AUC in rat at 3 mg/kg, po and 3 mg/kg, iv; format: ADME, organism-based; settings: plasma
Method in brief: as §2

[16] = Oral bioavailability in dog at 1 mg/kg; format: ADME, organism-based, Canis lupus familiaris; settings: in vivo
Method in brief: as §2

[17] = Oral bioavailability in rat at 3 mg/kg; format: ADME, organism-based; settings: in vivo
Method in brief: as §2

[18] = system: Human immunodeficiency virus 1; assay: Antiviral activity against HIV1 harboring integrase F121Y mutant relative to wild type
[19] = molecular target: Human immunodeficiency virus type 1 integrase (Human immunodeficiency virus 1, UniProt Q7ZJM1); assay: Inhibition of HIV 1 recombinant integrase
Chain of Human immunodeficiency virus type 1 integrase (Q7ZJM1 whole entry): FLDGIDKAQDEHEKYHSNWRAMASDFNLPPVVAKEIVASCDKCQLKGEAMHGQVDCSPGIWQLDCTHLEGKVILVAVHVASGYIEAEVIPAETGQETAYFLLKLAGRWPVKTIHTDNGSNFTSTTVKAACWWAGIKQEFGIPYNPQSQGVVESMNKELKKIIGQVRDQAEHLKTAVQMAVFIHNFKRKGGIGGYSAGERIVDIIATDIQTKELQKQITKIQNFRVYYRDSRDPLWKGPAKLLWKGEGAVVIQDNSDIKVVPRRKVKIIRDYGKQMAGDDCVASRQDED
Method in brief: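 Recombinant HIV-1 integrase was pre-assembled on immobilized oligonucleotides. Inhibitor was added after assembly and washing. IC50 is the inhibitor concentration that reduces integrase activity by 50%.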

[20] = system: Human immunodeficiency virus 1; assay: Antiviral activity against HIV1 harboring integrase T125K and […] double mutant relative to wild type; format: functional
[21] = Metabolic stability in rat liver microsomes assessed as glucuronidation rate after 1 hr in presence of UDPGA; format: ADME, Microsome
Method in brief: (§3)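 Rat liver microsomes (1 mg/mL) were incubated with test compound for 1 h. The cofactor was UDPGA for glucuronidation and NADPH for oxidation. Substrate loss was measured by LC/MS/MS and expressed as % of initial remaining.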

[22] = Plasma protein binding in rat; format: ADME, cell-free; settings: read-out: PPB (converted)
[23] = Metabolic stability in rat liver microsomes assessed as oxidation rate after 1 hr in presence of NADPH; format: ADME, Microsome
Method in brief: as §3

Structure (SMILES)	IC95 [4] [nM]	clearance [6] [mL/min/kg]	IC95 [7] [nM]	half-life [12] [h]	AUC [15] [µM·h]	bioavailability [17] [%]	pIC50 [19]	further results
CC(=O)N1C[C@@H](F)C[C@H]1c1nc(C(=O)NCc2ccc(C)c(Cl)c2)c(O)c(=O)n1C	5	29	46	3	3.7	94	7.49	fraction unbound [1]: 0.022; Ratio IC50 [2]: 8; Ratio IC50 [3]: 1; Ratio IC50 [5]: 1; Ratio IC50 [8]: 0.8; Ratio IC50 [9]: 2.5; AUC [10]: 6.4 µM·h; half-life [11]: 1.2 h; Ratio IC50 [13]: 1; Ratio IC50 [14]: 0.8; bioavailability [16]: 80%; Ratio IC50 [18]: 1.5; Ratio IC50 [20]: 3.5
COC(=O)N1C[C@@H](F)C[C@H]1c1nc(C(=O)NCc2ccc(F)cc2)c(O)c(=O)n1C	31	46	63	0.6	1.2	44	8.00	
COC(=O)N1C[C@@H](F)C[C@H]1c1nc(C(=O)NCc2ccc(C)c(Cl)c2)c(O)c(=O)n1C	16	9.9	63	7.4	1.2	10	7.70	
COC(=O)N1C[C@@H](F)C[C@H]1c1nc(C(=O)NCc2ccc(F)c(Cl)c2)c(O)c(=O)n1C	16	21	31	1.5	1.3	25	7.72	
Cn1c([C@@H]2C[C@H](F)CN2Cc2ccon2)nc(C(=O)NCc2ccc(F)cc2)c(O)c1=O	156		625				8.00	
CN1C[C@@H](F)C[C@H]1c1nc(C(=O)NCc2ccc(F)cc2)c(O)c(=O)n1C	63	21	125		4.5		7.64	AUC [10]: 23.1 µM·h; half-life [11]: 3.7 h; bioavailability [16]: 116%
CC(=O)N1C[C@@H](F)C[C@H]1c1nc(C(=O)NCc2ccc(F)c(C)c2)c(O)c(=O)n1C	16	39	31	1.4	0.5	17	7.57	
Cn1c([C@@H]2C[C@H](F)CN2C2CC2)nc(C(=O)NCc2ccc(F)cc2)c(O)c1=O	63		250				7.70	
CC(=O)N1C[C@@H](F)C[C@H]1c1nc(C(=O)NCc2ccc(F)cc2)c(O)c(=O)n1C	14	64	17	0.3	1.2	31	7.82	fraction unbound [1]: 0.21; Ratio IC50 [2]: 15; Ratio IC50 [8]: 5; remaining at 1 h [21]: 43%; Ratio IC50 [9]: 10; fraction unbound [22]: 0.37; Ratio IC50 [14]: 2; Ratio IC50 [20]: 15; remaining at 1 h [23]: 40%
CN(C)S(=O)(=O)N1C[C@@H](F)C[C@H]1c1nc(C(=O)NCc2ccc(F)cc2)c(O)c(=O)n1C	31	64	125			16	8.05	
CC(=O)N1C[C@@H](F)C[C@H]1c1nc(C(=O)NCc2ccc(F)c(Cl)c2)c(O)c(=O)n1C	3	43	17	0.7	0.5	20	7.62	Ratio IC50 [2]: 31; Ratio IC50 [3]: 1; Ratio IC50 [5]: 1; Ratio IC50 [8]: 3; Ratio IC50 [9]: 31; AUC [10]: 2.8 µM·h; half-life [11]: 7.1 h; Ratio IC50 [13]: 2; Ratio IC50 [14]: 3; bioavailability [16]: 34%; Ratio IC50 [18]: 4; Ratio IC50 [20]: 17
CN(C)C(=O)C(=O)N1C[C@@H](F)C[C@H]1c1nc(C(=O)NCc2ccc(F)cc2)c(O)c(=O)n1C	16	138	16	1.6	0.2	19	7.68	
Cn1c([C@@H]2C[C@H](F)CN2S(C)(=O)=O)nc(C(=O)NCc2ccc(F)cc2)c(O)c1=O	31		125				7.82	
Cn1c([C@@H]2C[C@H](F)CN2C(=O)c2cnccn2)nc(C(=O)NCc2ccc(F)cc2)c(O)c1=O	16	77	16	0.2	2.3	18	8.00	
CN(C)C(=O)N1C[C@@H](F)C[C@H]1c1nc(C(=O)NCc2ccc(F)cc2)c(O)c(=O)n1C	125		125				8.00	
